Measured values gathered from unrelated publications.
Lines come from different studies, so protocols differ.
Target: Aurora kinase B (AURKB, Homo sapiens, UniProt Q96GD4)

SMILES | test | setting | quantity | result
N#CC1(c2ccccn2)CCN(Cc2cc(C(=O)O)c(=O)n3ccccc23)CC1 | cell-free assay, competition with immobilised ligand | 1 µM | remaining binding | 76%
C#Cc1n[nH]c2c(-c3cn([C@@H](C)c4ccccc4)c(=O)[nH]c3=O)cc(F)cc12 | enzyme activity, inhibitor | 0.1 µM | inhibition | 0.1%
Nc1ncc(-c2nc(N3CCOCC3)nc(N3CCOCC3)n2)c(C(F)F)n1 | binding, competition with immobilised ligand | 10 µM | remaining binding | 91%
Cn1cncc1[C@](O)(COc1ccc(C#N)cc1-c1ccc(OC(F)(F)F)cc1)c1ccc(C#N)cc1 | cell-free assay, competition with immobilised ligand | 1 µM | remaining binding | 100%
COc1ncccc1-c1cnn2ccc(N3CCN(C(=O)OC(C)C)CC3)nc12 | binding, competition with immobilised ligand | 1 µM | remaining binding | 58%
O=c1[nH]c2ccccc2n1C1CCN(Cc2ccc(-c3[nH]c4cc5ncnc5cc4nc3-c3ccccc3)cc2)CC1 | enzyme activity | 0.5 µM | remaining activity | 98.7%
C#Cc1n[nH]c2c(-c3cn([C@@H](C)c4ccccn4)c(=O)[nH]c3=O)cc(F)cc12 | enzyme activity, inhibitor | 0.1 µM | inhibition | 4.9%
CC(C)(C)c1cc(C=C(C#N)C#N)cc(Br)c1O | enzyme activity, inhibitor | 0.5 µM | remaining activity | 97.1%
Cn1cc(-c2cccc(N3CCc4c(sc5c4CC(C)(C)C5)C3=O)c2CO)cc(Nc2ccncn2)c1=O | enzyme activity, inhibitor | 1 µM | inhibition | 6%
